Screens (PubChem BioAssay)
Most compounds without a hit are left out; they make up all but 5.8% or so of the library.
IDH1 R132H inh: IDH1 R132H (human) inhibition | AID 624101 | 70,000 tested, 0.18% active | IDH1 R132H reductase, diaphorase/resazurin fluorescence, 60 min | O75874 | inhibition, % at 10 µM; in the data active = inhibition above about 34%; inconclusive = no clear call, values can overlap the other calls; inactive = below about 11%
Target sequence (O75874 whole entry R132H): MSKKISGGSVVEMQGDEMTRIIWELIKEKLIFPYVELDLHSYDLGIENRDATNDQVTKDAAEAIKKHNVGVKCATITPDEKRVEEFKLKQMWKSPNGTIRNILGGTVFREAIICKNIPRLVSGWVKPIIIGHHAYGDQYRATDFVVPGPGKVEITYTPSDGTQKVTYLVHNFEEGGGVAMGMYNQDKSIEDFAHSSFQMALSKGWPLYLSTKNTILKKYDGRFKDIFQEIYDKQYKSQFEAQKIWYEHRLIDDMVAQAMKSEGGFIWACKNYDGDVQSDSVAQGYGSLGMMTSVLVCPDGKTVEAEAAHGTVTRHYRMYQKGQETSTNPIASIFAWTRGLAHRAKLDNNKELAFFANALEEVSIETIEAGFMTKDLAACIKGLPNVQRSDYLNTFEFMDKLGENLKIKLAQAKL
T cruzi growth-1: inhibitors of T. cruzi proliferation. T. cruzi beta-gal in NIH3T3, GalScreen luminescence, 90 h. AID 624255. 77,000 tested, 5.9% active. inhibition, % at 8.34 µM;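 active = mean inhibition above about 93%, with at least 55% of replicates each passing it, limit read from the data, passing the limit was not always enough; inconclusive = only one of those two conditions holds; inactive = neither condition holds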
Pf Dd2 inh: P. falciparum Dd2 growth inhibition. AID 1159554. 94,000 tested, 2.3% active. SYBR Green, 72 h; stronger effect = lower value. activity change, % at 10 µM; in the data active = activity change below about -80%; inconclusive = no clear call, values can overlap the other calls
KDM4C inh: blocks human GASC-1 (KDM4C) demethylase activity; Q9H3R0; GST-KDM4C 2-372, H3K9me3 peptide, LANCE TR-FRET; inhibition, % at 12.5 µM; 96,000 tested, 0.15% active;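 active = mean replicate inhibition above about 25%, with at least 55% of replicates also reaching it, limit read from the data, passing the limit was not always enough; inconclusive = only one of those two conditions met; inactive = neither condition met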
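Test system – GST-tagged GASC-1 (JMJD2C) catalytic fragment, aa 2-372 · Medium – HEPES buffer, pH 7.5, plus ascorbate · Reagent – H3K9me3 peptide with Fe(II)/2OG · Compound – one test concentration per compound · Timing – 30 min reaction, 60 min detection, RT · Technique – TR-FRET with Eu antibody and ULight streptavidin, EDTA stop · Read-out basis – inhibition from TR-FRET ratio decrease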
T cruzi growth-2: blocks T. cruzi growth in NIH3T3 host cells | 5,600 tested, 72% active | inhibition, % at 8.35 µM | T. cruzi beta-gal in NIH3T3, GalScreen luminescence, 90 h | AID 651739 | shares compounds with T cruzi growth-1;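 active = mean replicate inhibition above about 95% and at least 55% of replicates individually reaching it, limit read from the data; inconclusive = only one of the two criteria is met; inactive = neither criterion is met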
T cruzi growth-3: inhibitors of T. cruzi proliferation. T. cruzi beta-gal in NIH3T3, GalScreen luminescence, 90 h. shares compounds with T cruzi growth-1. AID 651740. inhibition, % at 2.09 µM. 5,600 tested, 21% active;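 active = mean inhibition above about 95%, with at least 55% of replicates also reaching it, limit read from the data; inconclusive = meets just one of the two conditions; inactive = meets neither condition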
NIH3T3 tox: kills mouse NIH/3T3 fibroblasts. AID 651742. cytotoxicity (signal decrease), % at 8.35 µM. 5,600 tested, 14% active. NIH/3T3 viability, CellTiter-Glo ATP luminescence, 90 h. shares compounds with T cruzi growth-1;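 active = mean signal decrease across replicates above about 35% based on untreated-well scatter, with enough replicates individually passing, limit read from the data; inconclusive = no rule stated though some were filed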
3T3 cytotox 2: kills mouse NIH/3T3 fibroblasts; shares compounds with T cruzi growth-1; NIH/3T3 viability, CellTiter-Glo ATP luminescence, 90 h; inhibition, % at 24.9 µM; 5,600 tested, 56% active; AID 651744;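 active = mean loss of cell viability signal at or above a set limit, and enough replicates individually reaching it; inconclusive = meets only the mean limit or only the replicate share; inactive = meets neither condition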
Numbers stand for hits; – = inactive; ? = inconclusive; · = not tested or not shown.

SMILES	IDH1 R132H inh	T cruzi growth-1	Pf Dd2 inh	KDM4C inh	T cruzi growth-2	T cruzi growth-3	NIH3T3 tox	3T3 cytotox 2
O=S(=O)(Cc1ccccc1)N1CCCCN2[C@H](CO)[C@H](c3ccc(-c4ccncc4)cc3)[C@@H]2C1	·	–	–	–	·	·	·	·
COc1ccccc1NC(=O)N1CCCCN2[C@H](CO)[C@H](c3ccc(C#Cc4ccccc4)cc3)[C@H]2C1	·	–	–	–	·	·	·	·
N#C[C@@H]1[C@@H](c2ccc(C3=CCCCC3)cc2)[C@H](CO)N1C(=O)NC1CCCCC1	·	98	–	–	103	–	–	87
COCC(=O)N1CC2(CCN(C(=O)CN3CCOCC3)CC2)c2c([nH]c3cc(OC)ccc23)[C@@H]1CO	·	·	–	–	·	·	·	·
C[C@H]1CN([C@@H](C)CO)S(=O)(=O)c2ccc(-c3ccncc3)cc2O[C@H]1CN(C)C(=O)Nc1ccc(F)cc1	–	–	–	–	·	·	·	·
C[C@@H]1CN([C@@H](C)CO)C(=O)Cc2cc(NC(=O)CCN3CCOCC3)ccc2O[C@H]1CN(C)CC1CCCCC1	–	–	–	–	·	·	·	·
COc1ccccc1-c1cnc2c(c1)C(=O)N([C@H](C)CO)C[C@@H](C)[C@@H](CN(C)Cc1cccc(F)c1)O2	–	–	–	–	·	·	·	·
CO[C@@H](CN(C)S(=O)(=O)c1ccc(F)cc1)[C@@H](C)CN([C@@H](C)CO)S(=O)(=O)c1cccc(Cl)c1	–	109	–	–	–	–	–	53
O=C(O)[C@H]1[C@H](CO)[C@H]2Cn3c(ccc(/C=C/c4ccccc4)c3=O)[C@H]2N1Cc1ccc2c(c1)OCO2	·	127.2	·	–	–	–	–	62.7
Cc1ccc(S(=O)(=O)N(C)C[C@@H]2Oc3cc(-c4cccc(F)c4)ccc3S(=O)(=O)N([C@H](C)CO)C[C@@H]2C)cc1	·	127	–	–	105	?	?	43
Cn1cnc(S(=O)(=O)N2CCCCN3[C@H](CO)[C@H](c4ccc(-c5ccc(F)cc5)cc4)[C@H]3C2)c1	·	?	–	–	?	–	–	41
COc1ccccc1NC(=O)N1CCCCN2[C@H](C1)[C@@H](c1ccc(C#Cc3ccccc3)cc1)[C@@H]2CO	·	107	–	–	99	109	36	105
O=C(CSc1nc(-c2ccccc2)cc(C(F)(F)F)n1)Nc1cccc(Cl)c1Cl	–	·	·	·	·	·	·	·
COC(=O)c1cc(C)cc(O)c1C(=O)c1c(O)cccc1O	–	·	·	·	·	·	·	·
CCC(=O)Nc1ccc2c(c1)OC[C@H](C)N(Cc1ccncc1)C[C@@H](C)[C@@H](OC)CN(C)C2=O	–	–	–	–	·	·	·	·
C[C@@H]1CN([C@H](C)CO)C(=O)Cc2cc(NC(=O)Cc3cn(C)c4ccccc34)ccc2O[C@H]1CN(C)Cc1ccc(Cl)c(Cl)c1	–	?	–	–	98.3	–	–	43.2
C[C@@H]1CN([C@H](C)CO)C(=O)c2cc(NC(=O)Cc3ccccc3)ccc2O[C@@H](C)CCCCO[C@@H]1CN(C)Cc1ccc2c(c1)OCO2	·	100	–	–	105	–	–	102
Cc1ccccc1-c1ccc([C@H]2[C@H](CO)N3C(=O)CN(C(=O)c4ccncc4)C[C@@H]23)cc1	·	·	–	–	·	·	·	·
CCn1c(SCC(=O)Nc2cccc(Cl)c2)nnc1-c1ccc(Cl)cc1Cl	–	·	·	·	·	·	·	·
C[C@@H]1CN([C@@H](C)CO)C(=O)c2cc(NS(=O)(=O)c3cccs3)ccc2O[C@H]1CN(C)C(=O)NC1CCCCC1	–	·	·	–	·	·	·	·
C[C@@H](NC(=O)C[C@H]1CC[C@H]2[C@@H](COC[C@@H](O)CN2C)O1)c1ccccc1	·	–	–	–	·	·	·	·
Cc1cccc(S(=O)(=O)N2CCCCN3[C@H](CO)[C@H](c4ccc(-c5ccccc5)cc4)[C@@H]3C2)c1	·	116	–	·	98	–	–	51
C[C@H]1CCCCO[C@@H](CN(C)C(=O)Nc2ccc(C(F)(F)F)cc2)[C@@H](C)CN([C@@H](C)CO)C(=O)c2cc(NS(C)(=O)=O)ccc2O1	–	109	–	–	107	–	–	–
CO[C@H]1CN(C)C(=O)c2cc(NC(=O)C3CC3)ccc2OC[C@H](C)N(C)C[C@@H]1C	–	·	·	–	·	·	·	·
O=S(=O)(c1ccccc1)N1CCCCN2[C@H](CO)[C@H](c3ccc(-c4ccccc4)cc3)[C@@H]2C1	·	104	–	–	100	–	–	49
SMILES	IDH1 R132H inh	T cruzi growth-1	Pf Dd2 inh	KDM4C inh	T cruzi growth-2	T cruzi growth-3	NIH3T3 tox	3T3 cytotox 2
N#C[C@@H]1N[C@H](CO)[C@H]1c1ccc(C2=CCCC2)cc1	·	101	–	–	–	–	–	–
O=C(Nc1cccc(F)c1)N1CCCCN2[C@H](CO)[C@@H](c3ccc(-c4ccncc4)cc3)[C@@H]2C1	·	103	–	–	113	–	36	31
C[C@@H]1CN([C@@H](C)CO)S(=O)(=O)c2ccc(C3=CCCCC3)cc2O[C@@H]1CN(C)Cc1ccccc1	–	122.3	–	–	99.9	117.0	–	105.6
CCCN1[C@H](C(=O)N[C@@H](C)c2ccccc2)[C@@H](CO)[C@@H]2Cn3c(ccc(-c4ccccc4)c3=O)[C@@H]21	·	?	–	–	104	–	–	52
O=C(C[C@@H]1C[C@H]2c3cc(NS(=O)(=O)c4ccc(F)cc4)ccc3O[C@H]2[C@@H](CO)O1)N1CCc2ccccc2C1	–	117	–	–	–	–	–	–
COc1cccc(C#Cc2ccc([C@@H]3[C@H](C#N)N(C(=O)C4CCCC4)[C@H]3CO)cc2)c1	·	·	–	–	·	·	·	·
C[C@H]1CN([C@@H](C)CO)S(=O)(=O)c2ccc(C#Cc3ccccc3)cc2O[C@H]1CN(C)S(=O)(=O)c1ccccc1F	–	123.1	–	–	105.7	?	–	–
COc1ccc(C#Cc2cnc3c(c2)C(=O)N([C@H](C)CO)C[C@H](C)[C@H](CN(C)C)O3)cc1	–	100.8	–	–	–	–	–	65.1
C[C@H]1CCCCO[C@H](CN(C)Cc2ccc3c(c2)OCO3)[C@@H](C)CN([C@@H](C)CO)C(=O)c2cc(NC(=O)NC3CCCCC3)ccc2O1	·	99.8	·	–	107.9	–	–	101.8
CCOC(=O)c1c(C)[nH]c2ccc3c(c12)CN1CCc2cc(OC)ccc2C1O3 (configuration not stated)	–	·	·	·	·	·	·	·
O=C(C1CCOCC1)N1[C@H](CO)[C@@H]2c3ccccc3NC[C@@H]21	·	–	–	–	·	·	·	·
COc1ccc(S(=O)(=O)Nc2ccc3c(c2)C(=O)N([C@H](C)CO)C[C@H](C)[C@@H](CN(C)S(=O)(=O)c2ccc(C)cc2)OCCCC[C@@H](C)O3)cc1	–	·	–	–	·	·	·	·
